Measured values: ChEMBL document CHEMBL1149152, “Selective, orally active gamma-aminobutyric acidA alpha5 receptor inverse agonists as cognition enhancers” (J Med Chem, 2004)

Tests used:
[1] = molecular target: T1, GABA-A receptor; alpha-3/beta-3/gamma-2 (Homo sapiens, UniProt P18507+P28472+P34903); assay: Displacement of [3H]-Ro- 15-1788 from human GABA-A alpha-3-beta-3-gamma-2 receptor subunits expressed in Xenopus oocytes; format: cell-based, Oocyte
T1 sequence (P18507 whole entry): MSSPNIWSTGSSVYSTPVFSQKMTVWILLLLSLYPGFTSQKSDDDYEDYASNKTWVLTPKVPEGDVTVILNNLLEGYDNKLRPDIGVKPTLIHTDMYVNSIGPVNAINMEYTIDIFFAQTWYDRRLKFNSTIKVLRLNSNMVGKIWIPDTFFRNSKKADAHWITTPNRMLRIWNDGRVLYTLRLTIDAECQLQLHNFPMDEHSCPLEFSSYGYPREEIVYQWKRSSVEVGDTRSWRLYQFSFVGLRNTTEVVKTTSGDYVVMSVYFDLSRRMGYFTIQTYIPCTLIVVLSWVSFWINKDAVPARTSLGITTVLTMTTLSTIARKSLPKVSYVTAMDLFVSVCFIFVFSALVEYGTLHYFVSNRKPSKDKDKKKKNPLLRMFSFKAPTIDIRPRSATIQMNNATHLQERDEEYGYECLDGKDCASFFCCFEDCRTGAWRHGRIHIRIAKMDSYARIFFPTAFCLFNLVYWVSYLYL
T1 sequence (P28472 whole entry): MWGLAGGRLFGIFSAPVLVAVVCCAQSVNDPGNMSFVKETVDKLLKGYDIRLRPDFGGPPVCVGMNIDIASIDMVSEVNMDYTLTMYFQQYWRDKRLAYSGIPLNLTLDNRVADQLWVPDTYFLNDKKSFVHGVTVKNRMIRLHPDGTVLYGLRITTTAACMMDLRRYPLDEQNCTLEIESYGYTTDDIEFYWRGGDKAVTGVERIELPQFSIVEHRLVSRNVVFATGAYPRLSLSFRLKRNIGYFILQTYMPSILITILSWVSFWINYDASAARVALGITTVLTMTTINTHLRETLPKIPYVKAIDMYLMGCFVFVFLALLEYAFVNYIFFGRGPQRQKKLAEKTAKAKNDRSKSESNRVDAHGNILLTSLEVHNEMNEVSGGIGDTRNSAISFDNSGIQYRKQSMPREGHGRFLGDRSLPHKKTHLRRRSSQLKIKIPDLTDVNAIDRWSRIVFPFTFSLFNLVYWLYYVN
T1 sequence (P34903 whole entry): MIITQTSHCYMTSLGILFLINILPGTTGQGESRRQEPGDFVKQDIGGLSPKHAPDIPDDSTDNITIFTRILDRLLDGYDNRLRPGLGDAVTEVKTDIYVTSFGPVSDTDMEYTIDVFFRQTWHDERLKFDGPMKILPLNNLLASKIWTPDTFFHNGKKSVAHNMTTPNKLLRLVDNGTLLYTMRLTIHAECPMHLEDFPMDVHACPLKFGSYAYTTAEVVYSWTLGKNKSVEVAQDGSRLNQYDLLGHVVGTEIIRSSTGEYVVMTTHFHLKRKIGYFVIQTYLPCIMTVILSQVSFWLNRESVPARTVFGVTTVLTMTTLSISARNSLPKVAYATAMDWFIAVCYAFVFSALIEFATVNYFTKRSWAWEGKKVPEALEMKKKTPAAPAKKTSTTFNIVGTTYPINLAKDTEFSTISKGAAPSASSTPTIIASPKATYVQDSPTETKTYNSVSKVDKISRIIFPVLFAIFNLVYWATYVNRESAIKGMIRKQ
How it was run: (§1)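 Radioligand displacement of [3H]Ro 15-1788 from recombinant human GABA-A receptor subtypes. Ki values are the mean of at least two independent determinations, with SEM given where at least three were performed.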

[2] = molecular target: GABA-A receptor; alpha-2/beta-3/gamma-2 (Homo sapiens) (UniProt P18507+P28472+P47869); assay: Percentage modulation of submaximal (EC20) response to GABA in Xenopus oocytes expressing human GABA-A alpha-2-beta-3-gamma-2 subunits; format: cell-based; conditions: Oocyte; also: test concentration or dose not given here
How it was run: (§2)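 Two-electrode voltage clamp on Xenopus laevis oocytes transiently expressing human GABA-A receptor subtypes. Modulation of the submaximal GABA (EC20) ion current is expressed as a percentage. Values are the arithmetic mean ± SEM from at least three independent cells.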

[3] = molecular target: GABA-A receptor; alpha-3/beta-3/gamma-2 (Homo sapiens) (UniProt P18507+P28472+P34903); assay: Percentage modulation of submaximal (EC20) response to GABA in Xenopus oocytes expressing human GABA-A alpha-3-beta-3-gamma-2 subunits; format: cell-based; conditions: Oocyte; how it was run: as §2; also: test concentration or dose not given here
[4] = molecular target: T2, GABA-A receptor; alpha-5/beta-3/gamma-2 (Homo sapiens, UniProt P18507+P28472+P31644); assay: Displacement of [3H]-Ro- 15-1788 from human GABA-A alpha-5-beta-3-gamma-2 receptor subunits expressed in Xenopus oocytes; format: cell-based, Oocyte; how it was run: as §1
T2 sequence (P18507 whole entry): T1 sequence (P18507 whole entry)
T2 sequence (P28472 whole entry): T1 sequence (P28472 whole entry)
T2 sequence (P31644 whole entry): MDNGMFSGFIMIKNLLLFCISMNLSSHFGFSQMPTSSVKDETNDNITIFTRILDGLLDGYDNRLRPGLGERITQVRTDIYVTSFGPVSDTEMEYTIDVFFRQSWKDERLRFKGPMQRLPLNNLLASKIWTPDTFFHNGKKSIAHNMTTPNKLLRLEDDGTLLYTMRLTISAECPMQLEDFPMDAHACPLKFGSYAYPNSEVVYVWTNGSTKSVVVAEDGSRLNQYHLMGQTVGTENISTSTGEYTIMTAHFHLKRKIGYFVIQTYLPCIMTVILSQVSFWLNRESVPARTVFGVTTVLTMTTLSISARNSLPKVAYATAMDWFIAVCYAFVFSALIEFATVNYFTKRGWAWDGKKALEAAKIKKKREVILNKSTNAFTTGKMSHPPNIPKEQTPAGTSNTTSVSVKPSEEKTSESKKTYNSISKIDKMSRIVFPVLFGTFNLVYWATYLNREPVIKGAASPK

[5] = molecular target: T3, GABA-A receptor; alpha-2/beta-3/gamma-2 (Homo sapiens, UniProt P18507+P28472+P47869); assay: Displacement of [3H]-Ro- 15-1788 from human GABA-A alpha-2-beta-3-gamma-2 receptor subunits expressed in Xenopus oocytes; format: cell-based, Oocyte; how it was run: as §1
T3 sequence (P18507 whole entry): T1 sequence (P18507 whole entry)
T3 sequence (P28472 whole entry): T1 sequence (P28472 whole entry)
T3 sequence (P47869 whole entry): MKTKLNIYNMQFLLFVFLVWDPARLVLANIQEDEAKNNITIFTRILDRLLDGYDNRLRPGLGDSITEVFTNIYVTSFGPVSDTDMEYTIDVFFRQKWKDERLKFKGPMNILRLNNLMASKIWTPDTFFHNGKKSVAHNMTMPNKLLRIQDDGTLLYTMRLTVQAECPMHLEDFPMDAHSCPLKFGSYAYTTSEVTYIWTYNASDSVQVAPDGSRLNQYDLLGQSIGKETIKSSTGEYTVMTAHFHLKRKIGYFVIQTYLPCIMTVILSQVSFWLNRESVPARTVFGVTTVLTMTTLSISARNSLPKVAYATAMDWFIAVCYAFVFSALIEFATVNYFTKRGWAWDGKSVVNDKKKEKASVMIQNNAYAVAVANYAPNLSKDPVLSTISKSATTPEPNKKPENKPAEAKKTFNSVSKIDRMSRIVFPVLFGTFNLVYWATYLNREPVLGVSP

[6] = molecular target: T4, GABA-A receptor; alpha-1/beta-3/gamma-2 (Homo sapiens, UniProt P14867+P18507+P28472); assay: Displacement of [3H]-Ro- 15-1788 from human GABA-A alpha-1-beta-3-gamma-2 receptor subunits expressed in Xenopus oocytes; format: cell-based, Oocyte
T4 sequence (P14867 whole entry): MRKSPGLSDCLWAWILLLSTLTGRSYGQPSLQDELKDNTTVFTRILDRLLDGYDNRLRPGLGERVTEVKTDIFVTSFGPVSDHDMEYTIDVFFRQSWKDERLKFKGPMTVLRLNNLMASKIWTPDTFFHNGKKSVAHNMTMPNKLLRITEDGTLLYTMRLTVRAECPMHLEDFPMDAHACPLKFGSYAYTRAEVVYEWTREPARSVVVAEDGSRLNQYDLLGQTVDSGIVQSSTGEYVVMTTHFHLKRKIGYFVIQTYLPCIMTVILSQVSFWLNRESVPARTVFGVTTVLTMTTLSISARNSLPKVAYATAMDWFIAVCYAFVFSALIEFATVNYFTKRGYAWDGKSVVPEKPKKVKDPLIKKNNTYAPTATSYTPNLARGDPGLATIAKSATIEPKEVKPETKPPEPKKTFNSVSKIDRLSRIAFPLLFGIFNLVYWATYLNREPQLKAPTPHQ
T4 sequence (P18507 whole entry): T1 sequence (P18507 whole entry)
T4 sequence (P28472 whole entry): T1 sequence (P28472 whole entry)
How it was run: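 Radioligand binding to recombinant human GABA-A receptor subtypes, measuring displacement of [3H]Ro 15-1788. Ki values are the mean of at least two independent determinations, with SEM given where at least three were performed.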

[7] = molecular target: GABA-A receptor; alpha-5/beta-3/gamma-2 (Homo sapiens) (UniProt P18507+P28472+P31644); assay: Percentage modulation of submaximal (EC20) response to GABA in Xenopus oocytes expressing human GABA-A alpha-5-beta-3-gamma-2 subunits; format: cell-based; conditions: Oocyte; how it was run: as §2; also: test concentration or dose not given here
[8] = molecular target: GABA-A receptor; alpha-1/beta-3/gamma-2 (Homo sapiens) (UniProt P14867+P18507+P28472); assay: Percentage modulation of submaximal (EC20) response to GABA in Xenopus oocytes expressing human GABA-A alpha-1-beta-3-gamma-2 subunits; format: cell-based; conditions: Oocyte; how it was run: as §2; also: test concentration or dose not given here

Compound | Ki [1] [nM] | Efficacy [2] [%] | Efficacy [3] [%] | Ki [4] [nM] | Ki [5] [nM] | Ki [6] [nM] | Efficacy [7] [%] | Efficacy [8] [%]
Cc1cccc(COc2nn3c(-c4ccoc4)nnc3c3c2C2CCC3CC2)n1 | 40 | -6 | -4 | 3.1 | 63 | 250 | -24 | –
CNC1=Nc2ccc(Cl)cc2C(c2ccccc2)=[N+]([O-])C1 | – | 101 | 173 | – | – | – | – | 165
Cc1cc(-c2nnc3c4ccccc4c(OCc4cn(C)nn4)nn23)no1 | 0.61 | 12 | 4 | 0.66 | 0.58 | 0.88 | -29 | -4
Cc1cccc(COc2nn3c(-c4ccccc4)nnc3c3c2C2CCC3CC2)n1 | 25 | – | – | 2.9 | 46 | 170 | 15 | –
Cc1cc(-c2nnc3c4ccccc4c(OCc4cnnn4C)nn23)no1 | 5.2 | -25 | -6 | 2 | 2.8 | 4.2 | -33 | -8
CCc1c(C(=O)OC)ncc2[nH]c3cc(OC)c(OC)cc3c12 | 10 | -34 | -52 | 2.3 | 11 | 16 | -52 | -36
Cc1cccc(COc2nn3c(-c4ccsc4)nnc3c3c2C2CCC3CC2)n1 | 48 | 9 | 38 | 3.7 | 110 | 270 | – | 17
Cc1cccc(COc2nn3c(-c4cc(C)on4)nnc3c3c2C2CCC3CC2)n1 | 41 | 15 | -1 | 4.6 | 86 | 280 | -29 | –
Cc1cc(-c2nnc3c4ccccc4c(OCc4ccccn4)nn23)no1 | 0.96 | – | -4 | 0.62 | 1.5 | 0.93 | -46 | -2
Cc1cccc(COc2nn3c(-c4cc(C)on4)nnc3c3ccccc23)n1 | 1.3 | – | – | 0.79 | 1.6 | 0.88 | -15 | –
Cc1cccc(COc2nn3c(-c4nc(C)no4)nnc3c3c2C2CCC3CC2)n1 | 7.6 | -10 | -21 | 1.1 | 17 | 74 | -35 | -15
Cc1cc(-c2nnc3c4ccccc4c(OCc4cnn(C)n4)nn23)no1 | 0.8 | 9 | -3 | 0.87 | 0.64 | 1.3 | -35 | -5
